Measurements from PMC2883171 (Organic & biomolecular chemistry, 2008).
Values joined by “and” are separate entries in the source; they are usually repeats but may differ in a detail not shown here. Equal values may be shown once. Each block holds one molecule with its values, some of them ahead of it.

What was measured:
[1] = molecular target: T1, soybean lipoxygenase-1 (sLO-1) (Glycine max, UniProt P08170); experiment: Kinetic inhibition assay of sLO-1; assay type: biochemical
T1 sequence (P08170 1-839): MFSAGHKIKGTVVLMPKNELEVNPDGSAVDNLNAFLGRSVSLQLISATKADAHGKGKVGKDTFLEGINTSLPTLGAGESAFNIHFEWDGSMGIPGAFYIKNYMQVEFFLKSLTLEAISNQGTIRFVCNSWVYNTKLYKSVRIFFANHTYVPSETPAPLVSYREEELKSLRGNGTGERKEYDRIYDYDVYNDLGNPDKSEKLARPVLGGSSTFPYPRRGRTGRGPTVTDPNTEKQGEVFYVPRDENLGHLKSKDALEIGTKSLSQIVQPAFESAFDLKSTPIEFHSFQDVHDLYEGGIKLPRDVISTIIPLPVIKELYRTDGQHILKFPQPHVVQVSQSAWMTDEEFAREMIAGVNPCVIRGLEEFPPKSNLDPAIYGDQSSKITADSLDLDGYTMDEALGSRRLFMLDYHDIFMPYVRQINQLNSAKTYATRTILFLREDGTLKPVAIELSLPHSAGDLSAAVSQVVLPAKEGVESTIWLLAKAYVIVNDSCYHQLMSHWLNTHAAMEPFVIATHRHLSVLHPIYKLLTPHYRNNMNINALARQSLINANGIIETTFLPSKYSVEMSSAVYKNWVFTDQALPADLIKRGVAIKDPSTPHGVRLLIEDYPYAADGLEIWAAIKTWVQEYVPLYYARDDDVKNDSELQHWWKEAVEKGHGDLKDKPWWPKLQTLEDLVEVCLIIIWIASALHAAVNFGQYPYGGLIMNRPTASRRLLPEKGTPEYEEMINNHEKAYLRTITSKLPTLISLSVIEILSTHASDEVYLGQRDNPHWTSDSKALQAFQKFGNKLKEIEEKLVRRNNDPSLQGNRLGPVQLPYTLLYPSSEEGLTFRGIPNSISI

[2] = molecular target: T2, human reticulocyte 15-lipoxygenase-1 (15-hLO-1) (Homo sapiens, UniProt P16050); experiment: Kinetic inhibition assay of 15-hLO-1; assay type: biochemical; conditions: for Ki: Kis; for Ki / Kii: noncompetitive
T2 sequence (P16050 1-662): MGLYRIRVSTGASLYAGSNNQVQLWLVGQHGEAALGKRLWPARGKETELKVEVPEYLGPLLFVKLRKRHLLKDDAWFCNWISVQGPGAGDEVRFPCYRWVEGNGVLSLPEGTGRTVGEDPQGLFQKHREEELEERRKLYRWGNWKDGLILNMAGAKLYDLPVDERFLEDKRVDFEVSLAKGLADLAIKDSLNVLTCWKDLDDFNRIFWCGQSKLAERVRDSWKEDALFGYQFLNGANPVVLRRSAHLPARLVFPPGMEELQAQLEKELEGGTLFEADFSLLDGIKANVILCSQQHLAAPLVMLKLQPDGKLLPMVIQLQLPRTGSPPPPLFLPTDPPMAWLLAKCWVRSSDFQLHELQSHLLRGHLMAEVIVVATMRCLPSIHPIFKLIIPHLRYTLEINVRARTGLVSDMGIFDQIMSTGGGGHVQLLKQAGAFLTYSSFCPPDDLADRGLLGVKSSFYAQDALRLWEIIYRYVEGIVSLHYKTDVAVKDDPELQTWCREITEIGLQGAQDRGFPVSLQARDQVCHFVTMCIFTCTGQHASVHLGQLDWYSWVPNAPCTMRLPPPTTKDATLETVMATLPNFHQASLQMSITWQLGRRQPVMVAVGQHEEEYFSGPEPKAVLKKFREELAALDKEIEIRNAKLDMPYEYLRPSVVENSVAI

[3] = molecular target: T3, human platelet 12-lipoxygenase (12-hLO) (Homo sapiens, UniProt P18054); experiment: Kinetic inhibition assay of 12-hLO; assay type: biochemical
T3 sequence (P18054 1-663): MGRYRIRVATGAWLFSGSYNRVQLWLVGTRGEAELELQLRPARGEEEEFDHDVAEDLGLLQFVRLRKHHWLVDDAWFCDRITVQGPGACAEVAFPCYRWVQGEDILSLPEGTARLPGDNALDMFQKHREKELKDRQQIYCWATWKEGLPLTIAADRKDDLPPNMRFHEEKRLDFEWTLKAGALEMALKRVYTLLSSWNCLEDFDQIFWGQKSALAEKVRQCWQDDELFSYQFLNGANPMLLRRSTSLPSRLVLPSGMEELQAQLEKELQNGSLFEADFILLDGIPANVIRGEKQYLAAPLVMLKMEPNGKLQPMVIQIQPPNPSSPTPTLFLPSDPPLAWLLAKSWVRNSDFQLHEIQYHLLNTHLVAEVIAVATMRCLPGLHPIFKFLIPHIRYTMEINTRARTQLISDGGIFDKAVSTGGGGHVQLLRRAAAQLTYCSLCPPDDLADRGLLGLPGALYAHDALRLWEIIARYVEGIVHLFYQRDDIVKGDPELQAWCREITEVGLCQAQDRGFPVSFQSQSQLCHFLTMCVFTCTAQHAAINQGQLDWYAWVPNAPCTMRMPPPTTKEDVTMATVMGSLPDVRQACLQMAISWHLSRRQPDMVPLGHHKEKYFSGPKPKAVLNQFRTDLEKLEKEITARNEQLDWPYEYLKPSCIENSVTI

[4] = molecular target: T4, 15-hLO-1 (Homo sapiens, UniProt P16050); experiment: HPLC analysis of product distribution, 15-hLO-1; assay type: biochemical; conditions: AA 15 µM, inhibitor at 5 × Ki, HEPES pH 7.5; error in parentheses
T4 sequence (P16050 1-662): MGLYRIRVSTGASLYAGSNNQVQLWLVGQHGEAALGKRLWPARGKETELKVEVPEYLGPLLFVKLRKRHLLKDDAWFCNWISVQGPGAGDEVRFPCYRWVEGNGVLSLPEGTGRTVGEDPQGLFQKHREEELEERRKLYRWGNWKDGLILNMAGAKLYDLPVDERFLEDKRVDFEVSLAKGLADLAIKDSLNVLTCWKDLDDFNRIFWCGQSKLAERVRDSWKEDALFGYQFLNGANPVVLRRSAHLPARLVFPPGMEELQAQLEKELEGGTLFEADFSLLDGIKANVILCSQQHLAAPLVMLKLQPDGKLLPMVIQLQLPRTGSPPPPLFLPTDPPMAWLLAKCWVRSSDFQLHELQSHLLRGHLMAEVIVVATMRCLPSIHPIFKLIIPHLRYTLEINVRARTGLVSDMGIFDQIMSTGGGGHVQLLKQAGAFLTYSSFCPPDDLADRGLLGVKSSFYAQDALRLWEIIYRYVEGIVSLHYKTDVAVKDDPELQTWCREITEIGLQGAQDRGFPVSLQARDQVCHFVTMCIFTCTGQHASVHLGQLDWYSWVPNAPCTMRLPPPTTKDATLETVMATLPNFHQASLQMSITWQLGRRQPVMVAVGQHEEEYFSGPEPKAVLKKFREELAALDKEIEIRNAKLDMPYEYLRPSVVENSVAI
Procedure, shortened: (§1)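 Reaction was followed at 235 nm and products isolated after 15 min. Products were resolved by isocratic reverse-phase HPLC (55% A/45% B) against authentic HETE standards, with 8- and 12-HETE coeluting.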

[5] = molecular target: T5, 12-hLO (Homo sapiens, UniProt P18054); experiment: HPLC analysis of product distribution, 12-hLO; assay type: biochemical; conditions: AA 15 µM, inhibitor at 5 × Ki, HEPES pH 7.5; error in parentheses
T5 sequence (P18054 1-663): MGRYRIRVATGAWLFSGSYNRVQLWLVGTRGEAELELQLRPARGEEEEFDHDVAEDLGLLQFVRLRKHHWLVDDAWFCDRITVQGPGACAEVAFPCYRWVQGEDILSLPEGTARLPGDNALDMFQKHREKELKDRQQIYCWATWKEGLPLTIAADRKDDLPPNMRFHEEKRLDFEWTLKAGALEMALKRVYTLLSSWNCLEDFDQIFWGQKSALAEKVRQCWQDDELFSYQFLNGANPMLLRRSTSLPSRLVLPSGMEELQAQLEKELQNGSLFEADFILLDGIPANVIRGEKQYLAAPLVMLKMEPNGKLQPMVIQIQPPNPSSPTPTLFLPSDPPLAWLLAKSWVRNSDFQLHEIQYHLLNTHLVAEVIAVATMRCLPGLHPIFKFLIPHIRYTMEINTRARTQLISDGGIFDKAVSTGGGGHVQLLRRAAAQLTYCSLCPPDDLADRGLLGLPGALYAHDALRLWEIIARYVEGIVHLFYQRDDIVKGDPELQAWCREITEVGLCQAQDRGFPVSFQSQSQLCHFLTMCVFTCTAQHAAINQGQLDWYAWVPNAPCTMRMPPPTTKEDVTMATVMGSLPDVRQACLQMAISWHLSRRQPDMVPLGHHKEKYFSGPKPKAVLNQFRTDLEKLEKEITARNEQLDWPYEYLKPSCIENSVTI
Procedure, shortened: as §1

[6] = molecular target: T6, sLO-1 (Glycine max, UniProt P08170); experiment: HPLC analysis of product regioselectivity, sLO-1; assay type: biochemical, soybean; conditions: exclusive product 13-HPODE, no 9-HPODE, with and without inhibitor
T6 sequence (P08170 1-839): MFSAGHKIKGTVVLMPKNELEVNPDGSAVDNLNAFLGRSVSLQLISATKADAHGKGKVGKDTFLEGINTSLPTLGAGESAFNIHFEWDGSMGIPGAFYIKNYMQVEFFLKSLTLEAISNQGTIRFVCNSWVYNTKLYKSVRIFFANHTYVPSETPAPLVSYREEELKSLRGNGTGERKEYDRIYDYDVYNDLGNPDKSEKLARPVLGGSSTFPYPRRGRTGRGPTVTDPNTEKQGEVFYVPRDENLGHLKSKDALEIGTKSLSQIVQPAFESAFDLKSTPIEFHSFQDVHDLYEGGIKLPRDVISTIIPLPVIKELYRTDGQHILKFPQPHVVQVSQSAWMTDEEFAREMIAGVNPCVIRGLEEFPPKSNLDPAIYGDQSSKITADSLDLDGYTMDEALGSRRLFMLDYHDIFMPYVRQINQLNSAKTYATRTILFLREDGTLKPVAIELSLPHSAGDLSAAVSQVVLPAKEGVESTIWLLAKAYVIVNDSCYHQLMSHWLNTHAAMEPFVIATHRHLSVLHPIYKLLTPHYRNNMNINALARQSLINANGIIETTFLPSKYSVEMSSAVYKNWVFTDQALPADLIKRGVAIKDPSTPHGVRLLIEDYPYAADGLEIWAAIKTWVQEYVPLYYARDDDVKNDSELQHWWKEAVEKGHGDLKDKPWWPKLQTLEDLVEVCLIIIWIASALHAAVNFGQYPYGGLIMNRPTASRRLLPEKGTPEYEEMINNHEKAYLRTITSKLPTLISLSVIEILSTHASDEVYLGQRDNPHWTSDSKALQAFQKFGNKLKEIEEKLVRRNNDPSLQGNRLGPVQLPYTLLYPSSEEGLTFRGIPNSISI

[7] = molecular target: T6, sLO-1; experiment: Incubation of thiaLAs with sLO-1 as possible substrates; assay type: biochemical, soybean; conditions: over the course of one hour
[8] = molecular target: T6, sLO-1; experiment: Consumption of the inhibitor under turnover conditions with 13-HPODE; assay type: biochemical, soybean; conditions: enzyme, AA and 13-HPODE, 1 hour, HPLC
[9] = Ki (competitive inhibition), substrate linoleic acid, pH 10.0
[10] = substrate linoleic acid, pH 10.0
[11] = substrate LA, pH 7.5, 13-HPODE activator

Ki [1, 9]: 22 µM
Ki ([1]; Kis, substrate arachidonic acid, pH 7.5, 13-HPODE activator, noncompetitive): 45.6 ± 11.1 µM
Ki ([1]; Kis, substrate arachidonic acid, pH 10.0, 13-HPODE activator, noncompetitive): 48.5 µM and 48 µM
Mode of inhibition in the presence of activator ([1]; oxidation of LA, 13-HPODE present): competitive inhibition
Mode of inhibition ([1]; substrate AA, pH 10.0 and pH 7.5, 13-HPODE activator): noncompetitive inhibition
Kii ([1]; substrate arachidonic acid, pH 7.5, 13-HPODE activator, noncompetitive): 38.2 ± 5.4 µM
Kii ([1]; substrate arachidonic acid, pH 10.0, 13-HPODE activator, noncompetitive): 36.0 ± 4.0 µM
Mode of inhibition [1, 10]: competitive inhibition
Mode of inhibition ([2]; AA as substrate): noncompetitive inhibitor
Ki ([2]; substrate AA, 13-HPODE activator): 11.4 µM
Ki [2, 11]: 20.1 µM
Kii ([2]; substrate AA, 13-HPODE activator, listed as 11-ThiaLA): 18.1 ± 2.0 µM
Kii ([2]; substrate AA, 13-HPODE activator, listed as 11-Thialinoleic acid): 18.1 µM
Kii [2, 11]: 20.0 ± 1.4 µM
Mode of inhibition ([2]; with respect to LA): noncompetitive inhibitor
Ki [3]: 2.5 µM
Mode of inhibition ([3]; AA as substrate): competitive inhibitor
Ki for 12-hLO smaller than for sLO-1 (LA) ([3]; compared with Ki for oxidation of LA by sLO-1): approximately 10 fold
Mode of inhibition in the presence of activator ([3]; oxidation of AA, 13-HPODE (16 µM) present): competitive inhibition
8-/12-HETE (%) [4]: 16 (3) %
11-HETE (%) [4]: 5 (1) %
15-HETE (%) [4]: 79 (3) %
8-/12-HETE (%) [5]: 93 (1) %
11-HETE (%) [5]: 2 (1) %
15-HETE (%) [5]: 5 (1) %
Conversion of the inhibitor under turnover conditions [8]: no discernable conversion
SMILES: CCCCC/C=C\S/C=C\CCCCCCCC(=O)O [Compound 11-thiaLA, 11-Thialinoleic acid]
Effect on product regioselectivity of sLO-1 [6]: did not affect the product regioselectivity
Activity as substrate on incubation with sLO-1 [7]: did not result in any appreciable activity

Ki [1, 9]: 35 µM
Mode of inhibition [1, 10]: competitive inhibition
Substrate or inhibitor behaviour with 12-hLO ([3]; AA as substrate): neither a substrate nor an inhibitor
Conversion of the inhibitor under turnover conditions [8]: oxidized to a small extent
SMILES: CCCCS/C=C\C/C=C\CCCCCCCC(=O)O [Compound 14-thiaLA, 14-Thialinoleic acid]
Activity as substrate on incubation with sLO-1 [7]: did not result in any appreciable activity
